From PubChem
Compounds with a hit are over-represented: about 3.9% of the library has one in this group of screens.
TAAR1 antag: antagonists of human TAAR1; Q96RJ0; CHO RD-HGA16 TAAR1, Fluo-8 calcium fluorescence, antagonist; inhibition, % at 3 µM; hit rate 1.5% among 360,000; AID 624466;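 active = inhibition above a per-plate cutoff, the mean inhibition of test compounds on that plate plus 3 SD, cut at about 49% in these data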
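Test system: hTAAR1-expressing CHO RD-HGA16 cells, Gα16-coupled; Probe or stimulus: EC80 β-phenethylamine stimulus; Compound dosing: single nominal final test compound concentration of 3 µM; Timing: 140 s kinetic read after compound, 140 s after agonist; Signal: Fluo-8 calcium-sensitive fluorescence; Measure: % inhibition of agonist calcium response; Controls: DMSO and EC80 PEA controls.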
CRFBP-R2 agonist: CRF-BP/CRF-R2 complex agonism; HEK293 CRF-R2/CRF-BP, calcium dye fluorescence (FLIPR); percent of saturating CRF peptide response; activation, % at 13.2 µM; hit rate 0.46% among 350,000; AID 588473;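 active = activation of at least 50%, plus an integration ratio under a set limit after plate pattern correction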
ANO1 activ: mouse TMEM16A channel activation, primary screen. Q8BHY3. HEK293 TMEM16A/YFP-H148Q/I152L, iodide quench fluorescence; active compounds read low. B-score at 10 µM. hit rate 0.3% among 340,000. AID 623877;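 active = fluorescence-ratio B-score plate-corrected deviation score at least 3 library SD below zero, with starting fluorescence score within 5 deviations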;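 note: channel opened by trigger with iodide after compound preincubation; score built on the fluorescence ratio of max minus min over baseline; more negative score means more quench and so TMEM16A activation or potentiation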
Target sequence (Q8BHY3 whole entry, looked up): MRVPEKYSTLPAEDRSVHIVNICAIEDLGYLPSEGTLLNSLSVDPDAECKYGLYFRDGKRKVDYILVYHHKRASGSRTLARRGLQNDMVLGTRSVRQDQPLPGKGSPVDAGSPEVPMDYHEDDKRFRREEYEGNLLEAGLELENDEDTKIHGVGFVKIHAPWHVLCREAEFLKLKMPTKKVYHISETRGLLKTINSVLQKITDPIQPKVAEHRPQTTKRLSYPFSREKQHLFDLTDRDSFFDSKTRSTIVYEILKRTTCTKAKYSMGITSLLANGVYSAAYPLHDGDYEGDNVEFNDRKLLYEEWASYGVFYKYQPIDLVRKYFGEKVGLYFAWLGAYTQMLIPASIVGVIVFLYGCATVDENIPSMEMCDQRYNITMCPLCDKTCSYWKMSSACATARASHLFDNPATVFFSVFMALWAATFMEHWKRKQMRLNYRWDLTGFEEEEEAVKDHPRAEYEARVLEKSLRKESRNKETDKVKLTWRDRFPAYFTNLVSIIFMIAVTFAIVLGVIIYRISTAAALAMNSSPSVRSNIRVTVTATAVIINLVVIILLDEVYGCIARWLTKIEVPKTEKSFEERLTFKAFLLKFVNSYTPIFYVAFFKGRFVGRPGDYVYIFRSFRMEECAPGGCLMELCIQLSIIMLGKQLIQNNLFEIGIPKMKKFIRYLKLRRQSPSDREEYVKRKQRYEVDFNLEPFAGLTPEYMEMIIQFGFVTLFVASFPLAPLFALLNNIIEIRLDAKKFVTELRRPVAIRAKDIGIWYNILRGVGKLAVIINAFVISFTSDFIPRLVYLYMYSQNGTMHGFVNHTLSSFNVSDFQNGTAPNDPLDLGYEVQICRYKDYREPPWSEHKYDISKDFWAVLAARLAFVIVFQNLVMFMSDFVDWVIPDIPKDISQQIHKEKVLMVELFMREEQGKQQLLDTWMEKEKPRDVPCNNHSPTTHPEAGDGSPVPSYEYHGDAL
CRFR2-BP antag: antagonists of CRF-binding protein/CRF-R2 receptor complex; HEK293 CRF-R2/CRF-BP, CRF-induced calcium fluorescence; AID 588475; inhibition, % at 11.8 µM; hit rate 0.59% among 350,000;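 active = inhibition of the ligand-induced calcium signal above about 50% at the single tested concentration, limit read from the data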
TAAR1 ag: human TAAR1 agonism; CHO RD-HGA16 TAAR1, Fluo-8 calcium fluorescence; vehicle wells 0%, saturating PEA agonist 100%; activation, % at 3 µM; Q96RJ0; AID 624467; hit rate 0.99% among 360,000;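 active = activation above the mean activation of all test compounds in the run plus 3 SD, cut at about 38% in these data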
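Assay system: CHO-derived RD-HGA16 cells with stable Gα16 and human TAAR1; timing: 17-24 h seeding, 75 min 37 °C dye, 30 min RT; read-out: % activation from peak over basal fluorescence ratio, DMSO-to-PEA scaled; measured by: kinetic Fluo-8 calcium fluorescence; benchmarks: low control DMSO, high control PEA (EC100); doses: 3 µM single concentration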
ANO1 block: inhibitors of mouse TMEM16A calcium-activated chloride channel; HEK293 TMEM16A/YFP iodide influx fluorescence, ionomycin; normalized B-score (activity score, 25-100; higher = stronger inhibition) at 10 µM; hit rate 1.2% among 310,000; AID 588511;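 active = ratio plate-corrected score three or more library SD toward inhibition, starting fluorescence score within five deviations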;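 note: score derived from kinetic fluorescence span divided by baseline fluorescence per well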
TAAR1 nonsel count: nonselective antagonist in TAAR1 antagonist counter-screen; shares compounds with TAAR1 antag; counterscreen cell line, calcium fluorescence, antagonist mode; inhibition, % at 3 µM; hit rate 77% among 2,400; in the data active = inhibition above about 22%;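 note: CHO-Ga16 host cells stimulated with ATP at an EC80 level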
TAAR1 antag conf: confirmation of human TAAR1 antagonists. shares compounds with TAAR1 antag. TAAR1-expressing cells, fluorescence antagonist read-out. inhibition, % at 3 µM. hit rate 40% among 2,400; in the data active = inhibition above about 49%;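 note: CHO-Ga16 host cells challenged with agonist PEA near its EC80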
Ga16 nonsel ag: counter-screen for TAAR1 antagonists: nonselective Ga16 agonists | shares compounds with TAAR1 antag | Ga16-expressing cells, calcium fluorescence, agonist counterscreen | activation, % at 3 µM | hit rate 18% among 2,400; in the data active = activation above about 12%
TAAR1 ag counter: TAAR1 agonism, antagonist counter-screen. shares compounds with TAAR1 antag. hTAAR1 cell line, fluorescence activation, agonist mode. activation, % at 3 µM. hit rate 2% among 2,400. AID 651955; in the data active = activation above about 37%;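 note: CHO cells stably expressing TAAR1 with calcium dye readout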
Each line names hits and unclear results; the compound was inactive in the other large screens (follow-up assays come after a bar, where shown).

CCOC(=O)c1ccc(NC(=O)c2cccc(S(=O)(=O)N3CCOCC3)c2)cc1	TAAR1 antag 62.2, ANO1 block 100 | TAAR1 nonsel count 33.7 | TAAR1 antag conf inactive | Ga16 nonsel ag 13.8 | TAAR1 ag counter inactive
CC(=O)Nc1cccc(NC(=O)c2cc(-c3cccnc3)nc3ccc(Cl)cc23)c1	TAAR1 antag 86.0 | TAAR1 nonsel count 30.8 | TAAR1 antag conf 55.2 | Ga16 nonsel ag inactive | TAAR1 ag counter inactive
O=C1CCC(C(=O)N2CCN(c3ccccc3)CC2)CN1CC1CCCCC1 (stereo unspecified)	none
Cn1c(CNC(=O)c2ccco2)nnc1SCC(=O)c1ccc(F)cc1	none
COc1ccccc1NC(=O)Nc1nc(CC(=O)NCc2ccccn2)cs1	none
CC(C)c1cccc(-c2ccc3c(c2)S(=O)(=O)c2cccc(C(=O)NCc4ccccc4)c2C3=O)c1	TAAR1 antag 61 (no result: ANO1 block) | TAAR1 nonsel count 36 | TAAR1 antag conf inactive | Ga16 nonsel ag inactive | TAAR1 ag counter inactive
Cc1ccc(S(=O)(=O)NCC(c2cccnc2)N2CCc3ccccc32)cc1 (stereo unspecified)	none
CCOC(=O)C1CCCN(C(=O)c2cccc(C(F)(F)F)c2)CC1 (stereo unspecified)	none (no result: CRFBP-R2 agonist, ANO1 activ, CRFR2-BP antag, ANO1 block)
COc1ccc(CCNc2nc(C)nc3c2nnn3Cc2ccccc2)cc1	none
COc1ccc(-c2oc3ccc(N4CCOCC4)cc3c2C#CCO)cc1	TAAR1 antag 58 | TAAR1 nonsel count 23 | TAAR1 antag conf inactive | Ga16 nonsel ag inactive | TAAR1 ag counter inactive
CCOc1cc(/C=C(/C#N)c2nc3ccccc3[nH]2)ccc1Oc1ccc([N+](=O)[O-])cn1	TAAR1 antag 65 | TAAR1 nonsel count 54 | TAAR1 antag conf 66 | Ga16 nonsel ag inactive | TAAR1 ag counter inactive
COc1cc(/C=C/C(=O)OCC(=O)Nc2ccc(S(N)(=O)=O)cc2)ccc1O	none
CCN=C(NCC)SC1CC(=O)N(c2cccc(OCC)c2)C1=O (stereo unspecified)	TAAR1 antag 71, ANO1 activ -9.4 | TAAR1 nonsel count 26 | TAAR1 antag conf 50 | Ga16 nonsel ag inactive | TAAR1 ag counter inactive
COC(=O)c1oc2c(c1C)C1(CCC2)SCCS1	TAAR1 antag 95 | TAAR1 nonsel count inactive | TAAR1 antag conf 83 | Ga16 nonsel ag inactive | TAAR1 ag counter inactive
COc1ccc(CC(=O)N/N=C(\C)CC(=O)Nc2ccc(N(C)C)cc2)cc1OC	none
COC(=O)c1cc(Nc2cc(C)c3c(O)cccc3n2)cc(C(=O)OC)c1	TAAR1 antag 63.4 | TAAR1 nonsel count 23.9 | TAAR1 antag conf inactive | Ga16 nonsel ag inactive | TAAR1 ag counter inactive
Cc1ccc(-c2csc(N3CCN(CCCn4c(-c5ccncc5)nc5ccccc54)CC3)n2)cc1	TAAR1 antag 55.5 | TAAR1 nonsel count 24.7 | TAAR1 antag conf inactive | Ga16 nonsel ag inactive | TAAR1 ag counter inactive
COc1ccc(N(Cc2cc3ccccc3[nH]c2=O)S(=O)(=O)c2ccc(OC)cc2)cc1	none
COc1ccc(NC(=O)N(C)[C@H]2C[C@H]3c4[nH]c5c(-c6ccccc6)cccc5c4CCN3C(=O)[C@H]2[C@H](C)O)cc1	TAAR1 antag 69.2 (no result: CRFBP-R2 agonist, ANO1 activ, CRFR2-BP antag, ANO1 block) | TAAR1 nonsel count 41.2 | TAAR1 antag conf 53.0 | Ga16 nonsel ag inactive | TAAR1 ag counter inactive
O=C(O)c1cc(-c2ccccc2)n(-c2ccccc2)n1	none
CC(C)(C)C(=O)Nc1ccc(Sc2ccc([N+](=O)[O-])cc2)cc1	TAAR1 antag 91 | TAAR1 nonsel count 49 | TAAR1 antag conf 60 | Ga16 nonsel ag inactive | TAAR1 ag counter inactive
O=C(COc1ccc(Cl)cc1)Nc1cccc(-c2ccc(N3CCOCC3)nn2)c1	TAAR1 antag 68 | TAAR1 nonsel count 32 | TAAR1 antag conf inactive | Ga16 nonsel ag inactive | TAAR1 ag counter inactive
CSc1nc2nccc(-c3ccc(Oc4ccccc4)cc3)n2n1	TAAR1 antag 56 | TAAR1 nonsel count inactive | TAAR1 antag conf inactive | Ga16 nonsel ag inactive | TAAR1 ag counter inactive
O=C(Nc1cc([N+](=O)[O-])ccc1Cl)C(Sc1ccccc1)c1ccccc1 (stereo unspecified)	none
Cc1onc(-c2c(F)cccc2Cl)c1C(=O)N1CCSCC1	none
CN1/C(=C\C(=S)NC(=O)c2cccc(Br)c2)C(C)(C)c2ccccc21	none
O=C(CSc1nc(-c2ccccc2)cs1)NC(=O)NCc1ccco1	TAAR1 antag 54 | TAAR1 nonsel count 30 | TAAR1 antag conf inactive | Ga16 nonsel ag inactive | TAAR1 ag counter inactive
Cc1ccccc1-c1cc(C(=O)NCc2ccc3c(c2)OCO3)nn1CC1CC(c2cccc([N+](=O)[O-])c2)=NO1 (stereo unspecified)	none (no result: ANO1 block)
CC(=O)N1/C(=C/c2ccc(N(C)C)cc2)C(=O)c2ccccc21	none (no result: ANO1 block)
O=C(/C=C/c1ccccc1)Nc1cccc(C(=O)NCCCc2ccccc2)c1	TAAR1 antag 76.7 (no result: ANO1 activ, ANO1 block) | TAAR1 nonsel count 34.7 | TAAR1 antag conf 49.9 | Ga16 nonsel ag inactive | TAAR1 ag counter inactive
COc1ccc(NC(=O)c2cc(-c3sc(NC(=O)c4ccccc4)nc3C)n(Cc3ccccc3)n2)cc1	none (no result: CRFBP-R2 agonist, ANO1 activ, CRFR2-BP antag, ANO1 block)
COc1cccc(N=Cc2c[nH][nH]c2=O)c1	none
Cc1nc(-c2ccc(S(=O)(=O)Oc3ccccc3Cl)s2)cs1	TAAR1 antag 79 | TAAR1 nonsel count 28 | TAAR1 antag conf 49 | Ga16 nonsel ag inactive | TAAR1 ag counter inactive
Cc1cc(C)n(-c2ccc(C(=O)Nc3ccc(C)c(S(=O)(=O)N4CCOCC4)c3)cc2)n1	TAAR1 antag 77.6 | TAAR1 nonsel count 41.0 | TAAR1 antag conf 55.3 | Ga16 nonsel ag 13.8 | TAAR1 ag counter inactive
O=C(/C=C/c1ccccc1)Nc1ccc2c(c1)C(=O)NC2=O	TAAR1 antag 59.0 | TAAR1 nonsel count 24.3 | TAAR1 antag conf inactive | Ga16 nonsel ag 13.9 | TAAR1 ag counter inactive
Cc1c(-c2ccccc2)nc2ccccc2c1C(=O)OCC(=O)Nc1ncc(C(F)(F)F)cc1Cl	TAAR1 antag 53.4 | TAAR1 nonsel count inactive | TAAR1 antag conf inactive | Ga16 nonsel ag inactive | TAAR1 ag counter inactive
COc1ccccc1N1CCN(C(=O)c2oc3ccc(Br)cc3c2C)CC1	none
